ChEMBL document CHEMBL1157584, “Discovery of 4-amino-1-(7H-pyrrolo[2,3-d]pyrimidin-4-yl)piperidine-4-carboxamides as selective, orally active inhibitors of protein kinase B (Akt)” (J Med Chem, 2010)
Converted amounts (≈) assume the structure as drawn. Each block holds one compound with its values, some of them ahead of it.

Assays:
[1] = test system: Mus musculus; test: Plasma clearance in mouse at 10 mg/kg, iv; format: ADME, organism-based; parameters: dose 10 mg/kg, route intravenous; details: in vivo
[2] = test system: Mus musculus; test: Half life in mouse at 10 mg/kg, iv; format: ADME, organism-based; parameters: dose 10 mg/kg, route intravenous; details: in vivo
[3] = Oral bioavailability in mouse at 10 mg/kg; format: ADME, organism-based; details: in vivo
[4] = test system: Mus musculus; test: Volume of distribution at steady state in mouse at 10 mg/kg, iv; format: ADME, organism-based; parameters: dose 10 mg/kg, route intravenous; details: in vivo
In short: (§1)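 Mice received a single iv dose, and plasma drug levels were followed over time. Pharmacokinetic parameters, including Vss in L, were fitted to model 201 with default settings.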

[5] = Solubility in aqueous buffer at pH 6.5; format: physicochemical
[6] = Solubility in aqueous buffer at pH 7.0; format: physicochemical
[7] = test system: Mus musculus; test: Plasma clearance in mouse at 25 mg/kg, iv; format: ADME, organism-based; parameters: dose 25 mg/kg, route intravenous; details: in vivo
[8] = test system: Mus musculus; test: Plasma clearance in mouse at 5 mg/kg, iv; format: ADME, organism-based; parameters: dose 5 mg/kg, route intravenous; details: in vivo
[9] = Plasma concentration in CrTac:Ncr-Fox1 (nu) athymic mouse bearing human U87MG cells at 200 mg/kg, po single dose after 4 hrs; format: ADME, organism-based, U-87MG ATCC; parameters: dose 200 mg/kg, route oral
In short: (§2)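 U87MG xenograft-bearing athymic mice given a single oral dose of 200 mg/kg. Compound levels measured in plasma and tumor samples 4 h after dosing.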

[10] = test system: Mus musculus; test: Half life in mouse at 5 mg/kg, iv; format: ADME, organism-based; parameters: dose 5 mg/kg, route intravenous; details: in vivo
[11] = test system: Mus musculus; test: Volume of distribution at steady state in mouse at 5 mg/kg, iv; format: ADME, organism-based; parameters: dose 5 mg/kg, route intravenous; details: in vivo; in short: as §1
[12] = Oral bioavailability in mouse at 5 mg/kg; format: ADME, organism-based; details: in vivo
[13] = Drug level in CrTac:Ncr-Fox1 (nu) athymic mouse tumor bearing human U87MG cells at 200 mg/kg, po single dose after 4 hrs; format: ADME, organism-based, Neoplasm, U-87MG ATCC; parameters: dose 200 mg/kg, route oral; details: read-out: Drug uptake; in short: as §2

- CL [1]: 0.31 L/h
- t1/2 [2]: 47.4 min
- bioavailability [3]: < 1%
- Vdss [4]: 0.27 L
SMILES: CC(C)(C)c1ccc(CC2(N)CCN(c3ncnc4[nH]ccc34)CC2)cc1

- solubility [5]: 260 µg/mL (≈ 761 µM)
- solubility [6]: Insoluble
- CL [7]: 0.33 L/h
SMILES: NC1(Cc2ccc(Cl)cc2)CCN(c2ncnc3[nH]ccc23)CC1

- CL [8]: 0.08 L/h
- concentration at 4 h [9]: 20 µM
- t1/2 [10]: 54 min
- Vdss [11]: 0.06 L
- bioavailability [12]: 58%
- concentration at 4 h [13]: 43 µM
SMILES: NC1(C(=O)NCc2ccc(Cl)cc2)CCN(c2ncnc3[nH]ccc23)CC1
